Myeloid diff MLP: promotes myeloid progenitor differentiation | calls only at 10 µM | 360,000 tested, 1% active | ER-HoxA9 myeloid progenitors, lysozyme-GFP differentiation, flow cytometry;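 active means normalized GFP-positive differentiation at or above the plate's own cutoff, the solvent-only control mean plus 3 SD; inconclusive means no clear call, values can overlap the other calls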;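 further: cells exposed to compound for four days before flow analysis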
MC4R barr agon: agonists of human melanocortin 4 receptor (MC4R) beta-arrestin; P32245; U2OS MC4R beta-arrestin complementation, luminescence; percent of melanotan II response, DMSO zero; activation, % at 8.9 µM; 360,000 tested, 0.98% active; AID 540308;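 active means activation above a per-plate cutoff, the mean activation of sample wells on that plate plus 3 SD, cut at about 8% in these data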
Target sequence (P32245 whole entry, looked up): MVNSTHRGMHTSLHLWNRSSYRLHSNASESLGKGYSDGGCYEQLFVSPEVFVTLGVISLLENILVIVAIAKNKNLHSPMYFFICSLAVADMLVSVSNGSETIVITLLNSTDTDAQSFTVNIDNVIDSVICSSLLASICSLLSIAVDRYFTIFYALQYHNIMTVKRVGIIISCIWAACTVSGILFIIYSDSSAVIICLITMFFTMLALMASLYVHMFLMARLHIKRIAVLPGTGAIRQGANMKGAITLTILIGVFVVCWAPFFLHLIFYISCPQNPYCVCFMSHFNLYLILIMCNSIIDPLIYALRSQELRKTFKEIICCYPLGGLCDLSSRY
MC4R antagonist: human MC4R antagonism in cAMP assay; MC4R-expressing cells, MTII-stimulated cAMP, LANCE TR-FRET; inhibition, % at 6.5 µM; 360,000 tested, 0.48% active;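 active means inhibition above its plate's cutoff, the mean of tested wells on that plate plus 3 SD, cut at about 29% in these data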
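material = U2OS cells stably expressing human melanocortin 4 receptor (MC4R) | also added = Melanotan II challenge | dosing = single nominal compound dose of 6.5 µM | detection = TR-FRET with Eu-cAMP and labeled anti-cAMP, 671 nm | replication = singlicate | timing = compound 30 min, challenge 1 h, detection 1 h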
EBI2 antag: antagonists of human EBI2 receptor. P32249. 360,000 tested, 0.81% active. inhibition, % at 5 µM. EBI2 beta-arrestin recruitment, luminescence, 7a,25-OHC stimulated; in the data active means inhibition above about 38%;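 further: enzyme fragment complementation signal reports receptor beta-arrestin coupling in cells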
Exocytosis inh: lytic granule exocytosis inhibition; inhibition, % at 10 µM; 360,000 tested, 0.66% active; TALL-104 LAMP-1 surface exposure, flow cytometry; cells stimulated with thapsigargin and PMA;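 active means inhibition above about 55%, limit read from the data; inconclusive means no clear call, values can overlap the other calls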
A number is an active result; n = inactive; u = inconclusive; x = no result given; + = active, no number. This is a sample that favours compounds with a hit; in the whole collection about 3.7% have one here.

SMILES	Myeloid diff MLP	MC4R barr agon	MC4R antagonist	EBI2 antag	Exocytosis inh
S=C(Nc1ccc(Cl)c(Cl)c1)NC1CCN(Cc2ccccc2)CC1	u	22	n	n	n
O=C(CCn1c(=S)[nH]c2ccccc2c1=O)NCCc1ccccc1	n	n	n	n	n
CCCN1CCN(CCCNC(=O)c2cc3c(s2)-c2ccccc2OC3)CC1	u	n	n	n	n
CN(C)CCNc1ncnc2c1ncn2[C@H]1CN(Cc2ccncc2)C[C@@H](CO)O1	n	n	n	n	n
CC(=O)c1ccc(NC(=O)CN2CCCC2)cc1	n	n	n	n	n
CCN1C(=O)[C@H]2[C@@H](c3ccc(-c4ccc(OC)cc4)cc3)N[C@@](C)(C(=O)OC)[C@H]2C1=O	n	n	n	n	n
COC(=O)[C@]12CCCCC=C1N(Cc1ccccc1)C(=O)[C@H](CC(=O)NCCC(C)C)C2	n	x	x	n	n
CC1(C)CC[C@]2(C(=O)O)CC[C@]3(C)C(=CC[C@@H]4[C@@]5(C)CC[C@H](O)C(C)(C)[C@@H]5CC[C@]43C)[C@@H]2C1	n	n	n	n	n
COc1cccc(NC(=O)c2nc(S(C)(=O)=O)ncc2Cl)c1	n	n	n	n	n
Cc1cnc(CNc2nc3cc(-c4ccccc4C)sc3c(=O)n2C)cn1	n	n	n	n	n
CN(C)C(=O)c1cccc(-c2cnc3c(NC=O)cc(-c4ccc(N(C)C)cc4)cn23)c1	n	8.6	n	n	n
O=C1NC(=O)c2cc(Br)cc3cccc1c23	n	8.9	n	n	n
CCO[C@@H]1OC(C(=O)NCc2ccccc2)=C[C@H](C2CCCCC2)[C@H]1CCCO	+	n	n	n	n
CC/C(=N\NC(=O)c1cc(C2CC2)[nH]n1)c1ccccc1	n	n	n	n	n
CCOc1ccccc1NC1=CC(=O)CC(c2ccccc2)C1 (stereo not drawn)	n	n	n	n	n
Cc1c(/C=N/n2cnnc2)c2ccccc2n1CCOc1ccc(Cl)cc1	n	n	n	n	n
CCCCc1cc(=O)oc2cc(C)cc(OCC(=O)Nc3cccnc3)c12	n	8.7	n	n	n
CC(C)c1ccc2[nH]c3nc(SCC(=O)NC4CC4)nnc3c2c1	+	n	n	n	n
C(=Cc1c[nH]c2ccccc12)c1ccc2ccccc2n1	+	n	n	n	n
Cc1noc(C)c1S(=O)(=O)N(C)C[C@@H]1OCc2cnnn2CCCC(=O)N([C@H](C)CO)C[C@@H]1C	n	n	n	n	n
Nc1c(C(=O)Nc2ccc3c(c2)OCCO3)nnn1Cc1ccc(Br)cc1	n	8.4	n	n	n
S=C(NCc1ccccc1)NC1CCCCC1	+	n	n	n	n
C=C(C)COc1ccc(-c2[nH]ncc2-c2ccccc2OC)c(O)c1	n	9.2	n	n	n
COCCNC(=O)c1cc2cc3ccc(OC)cc3nc2o1	n	n	n	n	n
O=[N+]([O-])c1ccc(N/N=C/c2cccc(O)c2O)c(S(=O)(=O)N2CCOCC2)c1	n	n	n	41	n
SMILES	Myeloid diff MLP	MC4R barr agon	MC4R antagonist	EBI2 antag	Exocytosis inh
COc1ccc([C@H]2C[C@@H](O)[C@H](n3cc(C4CC4)nn3)CN2C(=O)c2cccs2)cc1	n	n	n	n	n
Cc1cc(-n2c(SCC(=O)Nc3ccc(Br)cc3)nc3n[nH]c(C)c3c2=N)ccc1Cl	n	19	n	n	n
COC(=O)CCSCC(=O)N1N=C(c2ccc(OC)cc2)CC1c1cccc(OC)c1OC (stereo not drawn)	n	n	n	n	n
CCc1nc2ccc(C(=O)Nc3cccc(NS(C)(=O)=O)c3)cn2c1N(C=O)CCC(C)C	+	n	n	n	n
CC1=C(c2ccccc2)CCC1=O	n	n	n	n	80
CC(OC(=O)C1CC1)C(=O)Nc1cc(Cl)cc(Cl)c1 (stereo not drawn)	+	n	n	n	n
O=C(O)CCN1C(=O)c2ccc(NC(=O)Cc3ccc(Cl)cc3)cc2C1=O	n	n	n	n	n
O=C(CCCN=C1NS(=O)(=O)c2ccccc21)OCc1cc([N+](=O)[O-])cc2c1OCOC2	+	n	n	n	n
COC1=C(C)C(=O)C2=C(C1=O)C1C3CC4=C(C(=O)C(OC)=C(C)C4=O)C(CNC(=O)C(C)=O)N3C(C#N)C(C2)N1C (stereo not drawn)	x	n	n	n	74
C=C(C)C(=O)Nc1cccc(C2=NOC3(C2)C[C@@H](C(N)=O)N(C(=O)c2cc([N+](=O)[O-])cc([N+](=O)[O-])c2)C3)c1 (stereo partly drawn)	n	n	n	n	64
O=C(CCc1ccccc1)NC(NC(=S)Nc1cccc(Cl)c1)C(Cl)(Cl)Cl (stereo not drawn)	n	n	n	n	n
Cc1cc(C)nc(/N=c2/ssnc2Cl)c1	n	n	n	n	82
O=C(Nc1cc(Cl)ccc1-n1cncn1)c1ccc([N+](=O)[O-])s1	+	n	n	n	n
CCOC(=O)C1=C(C)N(C)C(=O)NC1c1cccc2ccccc12 (stereo not drawn)	n	n	n	n	n
COc1ccc(/C=N/NC(=O)CCn2c3ccccc3c3ccccc32)cc1O	x	n	n	n	n
Cc1cccc2cc3c(NC(=O)C(C)(C)C)nn(CC(C)C)c3nc12	x	n	n	n	n
CC(=O)c1ccc(OCC(=O)N(C)CC(=O)Nc2ccc(N3CCOCC3)cc2)cc1	n	n	n	n	n
CC1CCC2=NN(C(=O)c3ccco3)C(O)(C(F)(F)F)C2C1 (stereo not drawn)	n	n	n	n	n
COc1ccccc1N1C(=O)N(C(C)=O)C2C1Nc1ccccc1N2C (stereo not drawn)	+	n	n	n	n
Cc1ccc(C)c(N(C)C(=O)CCS(=O)(=O)c2cccc3nonc23)c1	n	n	n	n	n
O=C(CCN1C(=O)/C(=C\c2cccc(Br)c2)SC1=S)NCCCN1CCOCC1	n	n	n	n	75
Cc1ccc(C)c(S(=O)(=O)NCc2ccc(C(=O)N3CCC(Cc4ccccc4)CC3)cc2)c1	+	n	n	n	n
NNC(=O)c1sc(-c2ccc(Cl)cc2)cc1N	+	n	n	n	n
CCOC(=O)[C@H]1[C@H]2COc3ccc(OC)cc3[C@H]2N2C(=O)CNC(=O)[C@@]12C	n	n	n	n	n
O=C1N/C(=C\c2ccccc2)c2ccccc21	+	n	n	n	n
C[C@H]1CN([C@@H](C)CO)S(=O)(=O)c2ccc(/C=C/c3ccccc3)cc2O[C@H]1CN(C)C(=O)NC1CCCCC1	n	n	n	n	n
COc1cc(/C=N/NC(=O)c2cccc([N+](=O)[O-])c2)ccc1OCc1ccccc1	n	n	n	n	n
Cc1cc(NC(=O)COc2ccc3c(C)c(C)c(=O)oc3c2)no1	n	n	n	n	n
CCc1nn(CC(=O)Nc2ccc(Br)c(C)c2)c(=N)s1	n	n	n	n	n

Screens: PubChem, several laboratories
